# Assay results pooled from the literature.
# Lines come from different studies, so protocols differ.
Structure (SMILES),tested on,test,test system,conditions,quantity,result
CC(=O)c1cccc(NC(=O)c2cc3c(=O)n4ccccc4nc3n2C)c1,Severe acute respiratory syndrome coronavirus 2,viral replication,Vero,1 µM,inhibition,93.7%
Fc1ccc([C@@H]2CCNC[C@H]2COc2ccc3c(c2)OCO3)cc1,Severe acute respiratory syndrome coronavirus 2,"viral replication, inhibitor",A549-ACE2,,IC50,2.51 µM
C=CCNC1=C2C[C@@H](C)C[C@H](OC)[C@H](O)[C@@H](C)/C=C(\C)[C@H](OC(N)=O)[C@@H](OC)/C=C\C=C(/C)C(=O)NC(=C(c3ccccc3)C1=O)C2=O,ARPE-19,"cell growth or viability, MTT",,,IC50,> 20 µM
O=C(O[C@@H]1Cc2c(O)cc(O)cc2O[C@@H]1c1cc(O)c(O)c(O)c1)c1cc(O)c(O)c(O)c1,Severe acute respiratory syndrome coronavirus 2,cytopathic effect,Vero C1008,0.7812 µM,inhibition,0%
CCN(CCO)CCCC(C)Nc1ccnc2cc(Cl)ccc12 (centres unmarked),Severe acute respiratory syndrome coronavirus 2,"viral replication, inhibitor",A549-ACE2,,IC50,0.871 µM
CC(C)=CCc1c(O)ccc(C(=O)/C=C/c2ccc(O)cc2)c1O,Severe acute respiratory syndrome coronavirus 2,"cytopathic effect, inhibitor",Vero C1008,3.125 µM,inhibition,0%
CCc1ccc(NC(=O)c2cc3c(=O)n4ccccc4nc3n2C)cc1,Severe acute respiratory syndrome coronavirus 2,viral replication,Vero,10 µM,inhibition,95%
O=[N+]([O-])c1ccc(C2=[N+]([O-])c3ccccc3N3CCN=C23)cc1,Clostridioides difficile,microbial growth,,,MIC50,≤ 0.06 µg/mL
O=C(/C=C/c1ccc(O)c(O)c1/C=C/c1ccc(O)c(O)c1)O[C@H](Cc1ccc(O)c(O)c1)C(=O)O,Severe acute respiratory syndrome coronavirus 2,"cytopathic effect, inhibitor",Vero C1008,100 µM,inhibition,58.3%
O=C(Nc1ccccc1F)c1cc2c(=O)n3ccccc3nc2n1Cc1ccccc1,Severe acute respiratory syndrome coronavirus 2,viral replication,Vero,0.1 µM,inhibition,87.2%
COc1ccc(C[C@@H]2c3cc(Oc4cc(C[C@@H]5c6cc(O)c(OC)cc6CCN5C)ccc4O)c(OC)cc3CCN2C)cc1,Severe acute respiratory syndrome coronavirus 2,cytopathic effect,Vero C1008,0.7812 µM,inhibition,0%
COc1c2c(cc3c1OCO3)[C@]13C=C[C@H](OC)C[C@@H]1[N@](C2)C[C@H]3OC(=O)c1ccc2ccccc2c1,PANC-1,"cell growth or viability, WST-1",,,IC50,> 10 µM
Cc1ccc(NC(=O)c2cc3c(=O)n4cccc(C)c4nc3n2C)cc1Cl,Severe acute respiratory syndrome coronavirus 2,viral replication,Vero,10 µM,inhibition,94.8%
C=C[C@@](C)(/C=C/c1ccc(O)cc1)CCC=C(C)C,Severe acute respiratory syndrome coronavirus 2,cytopathic effect,Vero C1008,6.25 µM,inhibition,0%
CCCN1CCC=C(c2cc(-c3ccc(C)cc3)no2)C1,Severe acute respiratory syndrome coronavirus 2,"viral replication, inhibitor",A549-ACE2,,IC50,2.88 µM
N#C[C@]1(CO)O[C@@H](n2cc(F)c3c(N)ncnc32)C[C@@H]1O,Hepatitis B virus,"viral replication, qPCR",HepG2.2.15,14 days,IC50,0.026 µM
CN(CCc1ccc(Cl)c(Cl)c1)CCN1CCCC1,Severe acute respiratory syndrome coronavirus 2,viral replication,Vero C1008,,IC50,5.25 µM
Cc1cc(NC(=O)c2cc3c(=O)n4cccc(C)c4nc3n2C)ccc1Br,Severe acute respiratory syndrome coronavirus 2,viral replication,Vero,1 nM,inhibition,5.51%
OCCN1CCN(CCCN2c3ccccc3C=Cc3ccccc32)CC1,Severe acute respiratory syndrome coronavirus 2,"viral replication, inhibitor",A549-ACE2,,IC50,2.51 µM
CCC(CC)COC(=O)[C@H](C)N[P@](=O)(OC[C@H]1O[C@@](C#N)(c2ccc3c(N)ncnn23)[C@H](O)[C@@H]1O)Oc1ccccc1,Severe acute respiratory syndrome coronavirus 2,viral replication,Vero,0.1 µM,inhibition,64.7%
CN(Cc1cc(Br)cc(Br)c1N)C1CCCCC1,Severe acute respiratory syndrome coronavirus 2,"viral replication, inhibitor",A549-ACE2,,IC50,1.32 µM
Cc1ncc([N+](=O)[O-])n1CCO,Clostridioides difficile,microbial growth,,,MIC90,0.25 µg/mL
CC(C)(C)[C@]1(O)CCN2C[C@H]3c4ccccc4CCc4cccc(c43)[C@@H]2C1,Severe acute respiratory syndrome coronavirus 2,"viral replication, inhibitor",A549-ACE2,,IC50,9.12 µM
[O-][N+]1=C(c2ccc(Cl)cc2)C2=NCCN2c2ccccc21,Clostridioides difficile,microbial growth,,,MIC50,0.25 µg/mL
CCN(CC)CCO[C@H]1CC[C@@]2(C)C(=CC[C@@H]3[C@@H]2CC[C@]2(C)C(=O)CC[C@@H]32)C1,Severe acute respiratory syndrome coronavirus 2,"viral replication, inhibitor",A549-ACE2,,IC50,0.132 µM
N#C[C@]1(CO)O[C@@H](n2cnc3c(N)ncnc32)C[C@@H]1O,Hepatitis B virus,"viral replication, qPCR",HepG2.2.15,14 days,IC50,0.066 µM
